Structures are written as SMILES. Active and inactive are the calls of the source. The rule behind the calls is not given here.

Usually half-life stands for how long it takes for the measured level to halve.

The nature of series [1]: Cytotoxicity against human HS-Sultan cells assessed as cell viability at 100 ug/ml after 72 hrs by MTT assay. The format is functional. Conditions: read-out: Activity. Background: Formazan colour is commonly taken as a measure of viable cells.
The test system of series [2] is HUVEC. The series can be described thus: Antiangiogenic activity against VEGF-induced HUVEC assessed as tube area at 100 uM after 11 days by BCIP/NBT visualization assay. The format is functional, Homo sapiens. In a few lines: (§1)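 HUVECs co-cultured with fibroblasts (angiogenesis kit) grown with test drug at 30 or 100 μM plus VEGF-A 10 ng/ml for 11 days. Fixed in 70% ethanol, then mouse anti-human CD31 (1:4000, 1 h, 37 °C) and AP-conjugated goat anti-mouse IgG (1:500, 1 h, 37 °C), developed with BCIP/NBT. Mean ± S.E.M.; VEGF n = 9, VEGF + compound n = 3; Dunnett's test versus VEGF.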

Series [3] concerns HUVEC. The series can be described thus: Antiangiogenic activity against VEGF-induced HUVEC assessed as tube length at 100 uM after 11 days after 11 days by BCIP/NBT visualization assay. The format is functional, cell-based. Particulars: Homo sapiens. In a few lines: as §1
The test system of series [4] is HUVEC. The experiment in a line: Antiangiogenic activity against VEGF-induced HUVEC assessed as tube joint at 100 uM after 11 days after 11 days by BCIP/NBT visualization assay. The format is functional, cell-based. Particulars: Homo sapiens. In a few lines: as §1
Series [5] relates to HUVEC. The series can be described thus: Antiangiogenic activity against VEGF-induced HUVEC assessed as tube path at 100 uM after 11 days after 11 days by BCIP/NBT visualization assay. The format is functional, cell-based. Conditions: Homo sapiens. In a few lines:
as §1

For series [6], the system named is KB. The series can be described thus: Cytotoxicity against human KB cells assessed as cell viability at 100 ug/ml after 72 hrs by MTT assay. Particulars: read-out: Activity. The format is functional.
For series [7], the system named is MCF7. The series can be described thus: Cytotoxicity against human MCF7 cells assessed as cell viability at 100 ug/ml after 72 hrs by MTT assay. The format is functional. Conditions: MCF7, 72 h, read-out: Activity.
The subject of series [8] is IM-9. The experiment in a line: Cytotoxicity against human IM9 cells assessed as cell viability at 100 ug/ml after 72 hrs by MTT assay. The format is functional. Particulars: IM-9, 72 h, read-out: Activity.
Series [9] is described as follows: Stability assessed as half life at pH 6.24. Conditions: buffer. The format is physicochemical.
The nature of series [10]: Stability assessed as half life at pH 7.23. The format is physicochemical. Conditions: buffer.
The nature of series [11]: Stability assessed as half life at pH 8.78. The format is physicochemical. Conditions: buffer.

Take `O=C1CCC(N2C(=O)c3ccccc3C2=O)C(=O)N1` (racemic) [THALIDOMIDE]: the viability at 100 µg/mL came out at 85.9% in [1], 92.2% in series [6], 86.5% in [7] and 107% in [8]. Moreover, the Activity in series [2] is under 60%. Besides, the result in series [3], in [4] and in series [5] was inactive.

Take `O=C1CC[C@@H](N2C(=O)c3ccccc3C2=O)C(=O)N1`: the viability at 100 µg/mL was 75.6% in [1], 96.9% in series [6], 89.8% in series [7] and 87.1% in series [8]. In series [2], the Activity was over 70%. For the same compound, the outcome in series [3], in series [4] and in series [5] was inactive.

Consider `O=C1CC[C@H](N2C(=O)c3ccccc3C2=O)C(=O)N1`, for which the viability at 100 µg/mL in series [1] turned out to be 88.6%; in series [6], 95.6%; in [7] it was 81.3%; in series [8], 93.5%. The values for the half-life in series [9], in [10] and in series [11] were 27.8 h, 5.1 h and 2.6 h, respectively. In [2], the Activity is reported as under 60%.

The record behind these values is ChEMBL document CHEMBL1151853, “Synthesis, configurational stability and stereochemical biological evaluations of (S)- and (R)-5-hydroxythalidomides” (Bioorg Med Chem Lett, 2009).
